Results published in ChEMBL document CHEMBL4371044, “Celastrol Promotes Weight Loss in Diet-Induced Obesity by Inhibiting the Protein Tyrosine Phosphatases PTP1B and TCPTP in the Hypothalamus” (J Med Chem, 2018).
Calls of active or inactive are those of the source. No cut-off for these calls is given here.

Legend:
Mus musculus [1] = assay: Antiobesity activity in high fat diet-induced obese Ptpn1fl/fl null C57BL/6 mouse assessed as reduction in body weight at 100 ug/kg, ip for 10 consecutive days; format: functional, organism-based
Outline: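 Male Ptpn1fl/fl, Ptpn2fl/fl or double-floxed mice: chow 8 weeks, then high-fat diet (45% energy from fat) 12 weeks. Bilateral intra-ARC stereotaxic injection of rAAV-CMV-Cre-GFP or rAAV-CMV-GFP, 100 nL/side. After 2 weeks recovery, vehicle or 100 μg/kg ip daily at 6 pm for 10 days; body weight tracked; two-way repeated-measures ANOVA with Tukey test; means ± SEM.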

Mus musculus [2] = assay: Antiobesity activity in high fat diet-induced obese Ptpn2fl/fl null C57BL/6 mouse assessed as hypophagia at 100 ug/kg, ip for 10 consecutive days; format: functional, organism-based
Mus musculus [3] = assay: Antiobesity activity in high fat diet-induced obese Ptpn1fl/fl/Ptpn2fl/fl null C57BL/6 mouse assessed as hypophagia at 100 ug/kg, ip for 10 consecutive days; format: functional, organism-based
[4] = molecular target: T1, Tyrosine-protein phosphatase non-receptor type 1 (Homo sapiens) (UniProt P18031); assay: Non competitive inhibition of human N-terminal His6-tagged PTP1B catalytic domain (1 to 393 residues) expressed in Escherichia coli strain Rosetta2 (DE3) using DiFMUP as substrate preincubated for 10 mins followed by substrate addition and measured after 10 mins by Michaelis-Menten plot analysis
T1 sequence (whole entry): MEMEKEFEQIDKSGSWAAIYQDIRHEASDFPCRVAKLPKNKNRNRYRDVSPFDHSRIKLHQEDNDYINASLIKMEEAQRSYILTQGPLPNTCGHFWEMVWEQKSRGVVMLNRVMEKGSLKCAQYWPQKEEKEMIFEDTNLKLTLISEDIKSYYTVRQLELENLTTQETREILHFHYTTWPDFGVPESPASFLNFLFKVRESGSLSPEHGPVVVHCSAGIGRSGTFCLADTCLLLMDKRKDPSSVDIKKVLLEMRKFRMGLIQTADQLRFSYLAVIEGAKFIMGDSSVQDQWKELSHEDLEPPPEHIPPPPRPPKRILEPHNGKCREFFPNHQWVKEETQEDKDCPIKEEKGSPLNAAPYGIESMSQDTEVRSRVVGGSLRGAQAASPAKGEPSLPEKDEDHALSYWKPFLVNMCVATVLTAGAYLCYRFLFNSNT

[5] = molecular target: T1, Tyrosine-protein phosphatase non-receptor type 1 (Homo sapiens); assay: Inhibition of human N-terminal His6-tagged PTP1B catalytic domain (1 to 393 residues) expressed in Escherichia coli strain Rosetta2 (DE3) up to 500 uM using pNPP as substrate preincubated for 10 mins followed by substrate addition and measured after 10 mins by […]
[6] = molecular target: T2, Tyrosine-protein phosphatase non-receptor type 2 (Homo sapiens) (UniProt P17706); assay: Inhibition of human N-terminal His6-tagged TCPTP catalytic domain (1 to 296 residues) expressed in Escherichia coli strain Rosetta2 (DE3) up to 500 uM using pNPP as substrate preincubated for 10 mins followed by substrate addition and measured after 10 mins by […]
T2 sequence (whole entry): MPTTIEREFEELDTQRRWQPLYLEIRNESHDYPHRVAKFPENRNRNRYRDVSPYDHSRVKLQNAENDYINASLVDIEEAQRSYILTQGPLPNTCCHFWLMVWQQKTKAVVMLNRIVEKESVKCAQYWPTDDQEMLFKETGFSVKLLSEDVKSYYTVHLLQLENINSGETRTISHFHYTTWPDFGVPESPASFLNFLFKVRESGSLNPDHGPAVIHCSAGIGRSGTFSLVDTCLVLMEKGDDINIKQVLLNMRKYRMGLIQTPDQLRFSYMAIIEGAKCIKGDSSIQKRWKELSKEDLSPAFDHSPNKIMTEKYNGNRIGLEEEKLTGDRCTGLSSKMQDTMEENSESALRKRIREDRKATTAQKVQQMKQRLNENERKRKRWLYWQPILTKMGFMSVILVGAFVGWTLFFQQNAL

[7] = molecular target: T3, Tyrosine-protein phosphatase non-receptor type 1 (Homo sapiens, UniProt P18031); assay: Binding affinity to human N-terminal His6-tagged PTP1B catalytic domain (1 to 298 residues) expressed in Escherichia coli strain Rosetta2 (DE3) assessed as association rate constant […]
T3 sequence (P18031 whole entry): T1 sequence (whole entry)

[8] = molecular target: T1, Tyrosine-protein phosphatase non-receptor type 1 (Homo sapiens); assay: (§1) Inhibition of human N-terminal His6-tagged PTP1B catalytic domain (1 to 393 residues) expressed in Escherichia coli strain Rosetta2 (DE3) using DiFMUP as substrate preincubated for 10 mins followed by substrate addition and measured after 10 mins in presence of 0.05% Tween20 by fluorescence assay
Outline: (§2)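 DiFMUP IC50 assay (1 nM enzyme, 10 min preincubation, substrate at Km, 37 °C, ex 358/em 455 nm), repeated as an aggregation check under three altered conditions: 10-fold enzyme (10 nM), 0.05% Tween 20, or 0.1 mg/mL BSA in buffer.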

[9] = molecular target: Tyrosine-protein phosphatase non-receptor type 6 (Homo sapiens, UniProt P29350); assay: Inhibition of human SHP1 (245 to 521 residues) expressed in Escherichia coli strain BL21(DE3) using DiFMUP as substrate preincubated for 10 mins followed by substrate addition and measured after 10 mins by fluorescence assay
Sequence of Tyrosine-protein phosphatase non-receptor type 6 (P29350 whole entry, the tested form may be a part): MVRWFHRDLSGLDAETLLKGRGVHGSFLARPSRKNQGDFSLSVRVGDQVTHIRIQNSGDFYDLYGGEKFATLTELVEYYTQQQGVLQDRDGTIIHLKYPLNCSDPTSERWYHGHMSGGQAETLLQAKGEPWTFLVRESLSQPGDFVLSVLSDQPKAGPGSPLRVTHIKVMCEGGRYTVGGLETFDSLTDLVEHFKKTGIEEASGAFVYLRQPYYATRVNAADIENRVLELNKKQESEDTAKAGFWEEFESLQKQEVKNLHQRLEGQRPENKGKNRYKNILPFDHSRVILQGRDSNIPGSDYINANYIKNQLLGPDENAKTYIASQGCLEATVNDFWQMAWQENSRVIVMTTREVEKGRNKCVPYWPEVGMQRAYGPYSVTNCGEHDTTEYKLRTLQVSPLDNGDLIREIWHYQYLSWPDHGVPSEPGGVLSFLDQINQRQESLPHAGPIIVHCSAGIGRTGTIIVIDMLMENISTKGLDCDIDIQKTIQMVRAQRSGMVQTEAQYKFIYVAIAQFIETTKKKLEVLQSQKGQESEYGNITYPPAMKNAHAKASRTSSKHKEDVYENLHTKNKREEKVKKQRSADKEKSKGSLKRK
Outline: (§3)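 Selectivity panel on enzymes expressed in E. coli BL21(DE3), purified by nickel affinity then size exclusion. DiFMUP fluorescence assay run as for PTP1B/TCPTP, with per-enzyme conditions in a supplementary table; nonlinear regression for IC50; three independent experiments.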

[10] = molecular target: Receptor-type tyrosine-protein phosphatase epsilon (Homo sapiens, UniProt P23469); assay: Inhibition of human PTPRE (107 to 707 residues) expressed in Escherichia coli strain BL21(DE3) using DiFMUP as substrate preincubated for 10 mins followed by substrate addition and measured after 10 mins by fluorescence assay; outline: as §3
Sequence of Receptor-type tyrosine-protein phosphatase epsilon (P23469 whole entry, the tested form may be a part): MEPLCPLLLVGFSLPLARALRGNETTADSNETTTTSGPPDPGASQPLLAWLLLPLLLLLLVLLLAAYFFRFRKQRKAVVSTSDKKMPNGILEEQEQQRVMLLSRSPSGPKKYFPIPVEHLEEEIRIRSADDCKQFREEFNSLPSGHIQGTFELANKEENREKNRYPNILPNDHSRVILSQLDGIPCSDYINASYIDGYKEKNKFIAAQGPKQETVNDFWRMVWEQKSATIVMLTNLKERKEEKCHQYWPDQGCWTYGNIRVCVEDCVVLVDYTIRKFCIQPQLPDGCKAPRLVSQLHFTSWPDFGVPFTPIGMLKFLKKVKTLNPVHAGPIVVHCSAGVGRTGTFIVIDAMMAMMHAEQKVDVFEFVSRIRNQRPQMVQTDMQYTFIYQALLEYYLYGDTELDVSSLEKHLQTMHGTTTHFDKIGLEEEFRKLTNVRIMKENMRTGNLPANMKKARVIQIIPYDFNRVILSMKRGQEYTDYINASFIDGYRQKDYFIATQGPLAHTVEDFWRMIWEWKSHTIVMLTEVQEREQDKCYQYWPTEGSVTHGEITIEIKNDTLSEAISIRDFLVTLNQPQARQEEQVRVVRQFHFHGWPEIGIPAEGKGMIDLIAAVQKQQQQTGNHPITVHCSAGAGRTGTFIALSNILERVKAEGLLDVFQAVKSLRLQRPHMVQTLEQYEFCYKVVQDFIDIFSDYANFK

[11] = Inhibition of mouse LMPTP-B (1 to 158 residues) expressed in Escherichia coli strain BL21(DE3) using DiFMUP as substrate preincubated for 10 mins followed by substrate addition and measured after 10 mins by fluorescence assay; outline: as §3
[12] = molecular target: Phosphatidylinositol 3,4,5-trisphosphate 3-phosphatase and dual-specificity protein phosphatase PTEN (Homo sapiens, UniProt P60484); assay: Inhibition of human PTEN (1 to 403 residues) expressed in Escherichia coli strain BL21(DE3) using DiFMUP as substrate preincubated for 10 mins followed by substrate addition and measured after 10 mins by fluorescence assay
Sequence of Phosphatidylinositol 3,4,5-trisphosphate 3-phosphatase and dual-specificity protein phosphatase PTEN (P60484 whole entry, the tested form may be a part): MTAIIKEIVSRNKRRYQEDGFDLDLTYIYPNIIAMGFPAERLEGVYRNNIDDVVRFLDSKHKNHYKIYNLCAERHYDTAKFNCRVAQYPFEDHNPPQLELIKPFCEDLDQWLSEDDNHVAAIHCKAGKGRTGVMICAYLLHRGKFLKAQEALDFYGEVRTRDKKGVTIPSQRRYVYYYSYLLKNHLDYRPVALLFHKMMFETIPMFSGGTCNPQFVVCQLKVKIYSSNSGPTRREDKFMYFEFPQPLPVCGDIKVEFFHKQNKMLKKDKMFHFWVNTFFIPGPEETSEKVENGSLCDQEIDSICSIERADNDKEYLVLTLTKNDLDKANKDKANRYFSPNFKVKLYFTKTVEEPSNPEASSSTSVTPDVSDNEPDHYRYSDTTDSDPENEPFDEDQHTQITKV

Mus musculus [13] = assay: Antiobesity activity in high fat diet-induced obese Ptpn1fl/fl null C57BL/6 mouse treated with rAAV-CMV-Cre-GFP for deletion of PTP1B and TCPTP assessed as reduction in body weight at 100 ug/kg, ip for 10 consecutive days; format: functional, organism-based
[14] = molecular target: T1, Tyrosine-protein phosphatase non-receptor type 1 (Homo sapiens); assay: as §1, with “10 fold higher enzyme concentration” for “0.05% Tween20”; outline: as §2

CC1=C(O)C(=O)C=C2C1=CC=C1[C@@]2(C)CC[C@@]2(C)[C@@H]3C[C@](C)(C(=O)O)CC[C@]3(C)CC[C@]12C [CELASTROL]
Activity (Mus musculus [1]): Active
inhibition (Mus musculus [2]): Active
Activity (Mus musculus [3]): Active
inhibition [4]: Active
inhibition [5]: Active
inhibition [6]: Active
kon [7]: 59.46 M⁻¹ s⁻¹
inhibition [8]: Active
IC50 [9]: 3.1 µM
IC50 [10]: > 500 µM
IC50 [11]: > 500 µM
IC50 [12]: 13.3 µM
Activity (Mus musculus [13]): inactive
inhibition [14]: Active
